Test results: ChEMBL document CHEMBL4007489, “First Bispecific Inhibitors of the Epidermal Growth Factor Receptor Kinase and the NF-κB Activity As Novel Anticancer Agents” (J Med Chem, 2017)
Active and inactive are the calls of the source. No cut-off for these calls is given here.

How the values were obtained:
[1] = target: T1, Epidermal growth factor receptor (Homo sapiens, UniProt P00533); experiment: biochemical; format: cell-based
[2] = cells; format: cell-based; settings: Homo sapiens, U-937
[3] = system: MDA-MB-231; experiment: cells; format: functional; settings: Homo sapiens, MDA-MB-231, 48 h
[4] = target: Serine/threonine-protein kinase pim-1 (Homo sapiens, UniProt P11309); experiment: Inhibition of human recombinant full length His-tagged PIM-1 expressed in baculovirus expression system
[5] = organism: Homo sapiens; experiment: Inhibition of TNFalpha-stimulated NF-kappaB (unknown origin) expressed in human U937 cells at 5 uM incubated for 3 hrs followed by TNFalpha stimulation measured after 2.5 hrs by luciferase reporter gene assay; format: cell-based
[6] = Half life in Sprague-Dawley rat liver microsomes assessed as parent compound remaining at 0.5 uM in presence of NADPH by LC-MS/MS analysis; format: ADME, microsome
[7] = Blood clearance in Sprague-Dawley rat by LC-MS/MS analysis; format: ADME
[8] = Cmax in NMRI nu/nu mouse at 10 mg/kg, sc administered as single dose by LC-MS analysis; format: ADME, organism-based; design: dose 10 mg/kg, route subcutaneous; settings: in vivo
How it was run: (§1)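 Female NMRI nu/nu mice (28−32 g), nine animals per compound. Single sc injection of 10 mg/kg, formulated at 1 mg/mL in PBS/propylene glycol (80:20, v/v) by ultrasonication. Blood sampled at 10 min, 30 min, 1, 3, 8 and 24 h, two samples per animal, into heparinized tubes. Plasma proteins precipitated with acetonitrile containing griseofulvin internal standard. Quantified by LC-MS against calibration standards prepared in drug-free plasma.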

[9] = Tmax in NMRI nu/nu mouse at 10 mg/kg, sc administered as single dose by LC-MS analysis; format: ADME, organism-based; settings: in vivo
How it was run: as §1

[10] = Drug uptake in NMRI nu/nu mouse at 10 mg/kg, sc administered as single dose after 24 hrs by LC-MS analysis; format: ADME, organism-based; settings: in vivo, read-out: Drug uptake
How it was run: as §1

[11] = Half life in NMRI nu/nu mouse at 10 mg/kg, sc administered as single dose by LC-MS analysis; format: ADME, organism-based; settings: in vivo
How it was run: as §1

[12] = AUC (0 to 24 hrs) in NMRI nu/nu mouse at 10 mg/kg, sc administered as single dose by LC-MS analysis; format: ADME, organism-based; design: dose 10 mg/kg, time < 24 hr, route subcutaneous; settings: in vivo
How it was run: as §1

[13] = AUC (0 to infinity) in NMRI nu/nu mouse at 10 mg/kg, sc administered as single dose by LC-MS analysis; format: ADME, organism-based; design: dose 10 mg/kg, route subcutaneous, time infinity; settings: in vivo
How it was run: as §1

[14] = Apparent oral clearance in NMRI nu/nu mouse at 10 mg/kg, sc administered as single dose by LC-MS analysis; format: ADME, organism-based; settings: in vivo
How it was run: as §1

[15] = system: MDA-MB-231; experiment: Antitumor activity against human MDA-MB-231 cells xenografted in NMRI nu/nu mouse at 10 mg/kg, sc administered 5 days post tumor cell inoculation treated for 14 days followed by treatment pause for 6 days measured after 21 days; format: functional, organism-based
How it was run: (§2)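 MDA-MB-231 cells, 2 × 10^6 per site in Matrigel, injected into both flanks of female NMRI nu/nu mice about 8 weeks old; 6 mice per group. From day 5 after inoculation (day 1), sc dosing in PBS/propylene glycol 80:20. Dosing every weekday for 14 days, then a 6-day pause, then every second day from day 21 to sacrifice on day 28. Tumor diameters measured weekly by calipers; unpaired two-tailed t test against vehicle.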

[16] = system: Mus musculus; experiment: Toxicity in human MDA-MB-231 cells xenografted NMRI nu/nu mouse assessed as anomalous behaviour at 10 mg/kg, sc administered 5 days post tumor cell inoculation treated for 14 days followed by treatment pause for 6 days followed by treatment continuation on every second day until day 28 measured on day 7, 14 and day 28; format: organism-based; settings: in vivo
How it was run: (§3)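 Mice bearing MDA-MB-231 xenografts were monitored for behaviour and body weight over the 28-day sc dosing schedule. Organ morphology was inspected after sacrifice.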

[17] = system: Mus musculus; experiment: Toxicity in human MDA-MB-231 cells xenografted NMRI nu/nu mouse assessed as effect on organ morphology at 10 mg/kg, sc administered 5 days post tumor cell inoculation treated for 14 days followed by treatment pause for 6 days followed by treatment continuation on every second day until day 28 measured on day 7, 14 and day 28; format: organism-based; settings: in vivo
How it was run: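 Female NMRI nu/nu mice (~8 weeks old) received 2 × 10^6 MDA-MB-231 cells in Matrigel into each flank. Dosing began 5 days later (day 1), with 6 mice per group. Compound or vehicle was given sc in PBS/propylene glycol (80:20, v/v) at 1 mg/mL. Behaviour and body weight were followed. Organs were inspected morphologically after sacrifice on day 28.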

[18] = system: Mus musculus; experiment: Toxicity in human MDA-MB-231 cells xenografted NMRI nu/nu mouse assessed as effect on body weight at 10 mg/kg, sc administered 5 days post tumor cell inoculation treated for 14 days followed by treatment pause for 6 days followed by treatment continuation on every second day until day 28 measured on day 7, 14 and day 28; format: organism-based; settings: in vivo
How it was run: as §3

[19] = system: Mus musculus; experiment: Toxicity in NMRI nu/nu mouse assessed as anomalous behaviour at 10 mg/kg, sc administered as single dose; format: organism-based; settings: in vivo
[20] = system: Mus musculus; experiment: Toxicity in NMRI nu/nu mouse assessed as effect on organ morphology at 10 mg/kg, sc administered as single dose; format: organism-based; settings: in vivo
[21] = Solubility in water; format: physicochemical; settings: buffer
[22] = system: MDA-MB-231; experiment: Antitumor activity against human MDA-MB-231 cells xenografted in NMRI nu/nu mouse at 10 mg/kg, sc administered 5 days post tumor cell inoculation treated for 14 days followed by treatment pause for 6 days followed by treatment continuation on every second day until day 28 measured on day 7, 14 and day 28; format: functional, organism-based
How it was run: as §2

[23] = target: Receptor tyrosine-protein kinase erbB-4 (Homo sapiens) (UniProt Q15303); experiment: Inhibition of N-terminal GST-tagged human recombinant ERBB4 expressed in baculovirus expression system
[24] = target: T1, Epidermal growth factor receptor; settings: at 150 nM
[25] = target: Transcription factor p65 (Homo sapiens) (UniProt Q04206); experiment: Inhibition of IL-1beta-stimulated nuclear translocation of GFP-tagged NF-kappaB-p65 (unknown origin) expressed in CHO cells at 15 uM preincubated with IL-1beta for 30 mins followed by compound addition by fluorescence assay; format: cell-based
[26] = target: Transcription factor p65 (Homo sapiens) (UniProt Q04206); experiment: Inhibition of NF-kappaB-p65 binding to NF-kappaB response element oligonucleotide in nuclear extracts of 12 hrs compound pre-treated human MDA-MB-231 cells at 2.5 to 15 uM by ELISA
How it was run: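 MDA-MB-231 cells treated with compound or DMSO for 12 h; in some runs TNFα (20 ng/mL final) added for a further 20 min at 37 °C. Nuclear extracts prepared on ice and protein measured by Bradford. 5 μg of extract incubated on plate-immobilized NF-κB response element oligonucleotide. Bound complexes detected with anti-p65 primary and HRP secondary antibody, read at 450 nm. Specificity checked by competition with free oligonucleotide; triplicates.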

[27] = system: MDA-MB-231; experiment: Antitumor activity against human MDA-MB-231 cells xenografted in NMRI nu/nu mouse at 25 mg/kg, sc administered 5 days post tumor cell inoculation treated for 14 days followed by treatment pause for 6 days followed by treatment continuation on every second day until day 28 measured on day 7, 14 and day 28; format: functional, organism-based
How it was run: as §2

[28] = target: Transcription factor p65 (Homo sapiens) (UniProt Q04206); experiment: Inhibition of IL-1beta-stimulated nuclear translocation of GFP-tagged NF-kappaB-p65 (unknown origin) expressed in CHO cells at 15 uM preincubated with IL-1beta for 30 mins followed by compound addition in presence of Pluronic F127 by fluorescence assay; format: cell-based
[29] = target: Receptor tyrosine-protein kinase erbB-4 (Homo sapiens) (UniProt Q15303); settings: 0.5 uM
[30] = system: MDA-MB-231; experiment: Growth inhibition of human MDA-MB-231 cells at 20 uM after 48 hrs by MTT assay; format: functional, cell-based
How it was run: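 MDA-MB-231 cells seeded at 45000 per well and left to adhere overnight; compounds added after 24 h. Incubated a further 48 h at 37 °C. MTT added for 1 h, then cells lysed with 10% SDS in 0.01 N HCl for at least 2 h at 37 °C. Absorbance read at 570 nm.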

[31] = target: Transcription factor p65 (Homo sapiens) (UniProt Q04206); experiment: Inhibition of IL-1beta-stimulated nuclear translocation of GFP-tagged NF-kappaB-p65 (unknown origin) expressed in CHO cells preincubated with IL-1beta for 30 mins followed by compound addition by fluorescence assay; format: cell-based
How it was run: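 A GFP-NF-κB-p65 fusion was used; cells were stimulated for 30 min with 25 ng/mL IL-1β. Translocation of the fusion protein from cytoplasm to nucleus was imaged, and the system automatically quantified the ratio of cytoplasmic to nuclear fluorescence per well.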

[32] = target: T2, Proteasome Macropain subunit MB1 (Homo sapiens) (UniProt P28074); experiment: Inhibition of chymotrypsin like activity of 26S proteasome derived from human MDA-MB-231 cells at 1 uM
T2 sequence (whole entry): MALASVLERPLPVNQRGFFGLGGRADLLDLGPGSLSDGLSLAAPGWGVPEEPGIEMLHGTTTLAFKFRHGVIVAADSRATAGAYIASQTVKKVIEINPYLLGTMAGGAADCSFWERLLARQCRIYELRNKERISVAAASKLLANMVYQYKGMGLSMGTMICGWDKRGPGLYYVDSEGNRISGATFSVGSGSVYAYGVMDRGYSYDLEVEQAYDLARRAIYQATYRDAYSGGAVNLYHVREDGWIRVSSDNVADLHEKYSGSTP
How it was run: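 Total protein extract from MDA-MB-231 cells served as the source of 26S proteasome. Trypsin-like, chymotrypsin-like and caspase-like activities were each measured with a specific fluorigenic peptide substrate.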

[33] = target: T3, Proteasome component C5 (Homo sapiens) (UniProt P20618); settings: 1 uM
T3 sequence (whole entry): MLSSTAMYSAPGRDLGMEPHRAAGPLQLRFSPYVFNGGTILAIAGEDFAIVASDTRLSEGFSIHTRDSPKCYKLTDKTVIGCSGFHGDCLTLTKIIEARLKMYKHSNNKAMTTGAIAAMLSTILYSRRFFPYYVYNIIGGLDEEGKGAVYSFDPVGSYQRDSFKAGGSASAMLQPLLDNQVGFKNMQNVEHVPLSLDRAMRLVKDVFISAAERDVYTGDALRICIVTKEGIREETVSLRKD

[34] = target: Proteasome Macropain subunit (Homo sapiens) (UniProt P49721); settings: 1 uM
[35] = organism: Homo sapiens; experiment: Inhibition of TNFalpha-stimulated NF-kappaB (unknown origin) expressed in human U937 cells at 1 to 5 uM incubated for 3 hrs followed by TNFalpha stimulation measured after 2.5 hrs by luciferase reporter gene assay; format: cell-based

Chain of Transcription factor p65 (Homo sapiens) (Q04206 whole entry, the tested form may be a part): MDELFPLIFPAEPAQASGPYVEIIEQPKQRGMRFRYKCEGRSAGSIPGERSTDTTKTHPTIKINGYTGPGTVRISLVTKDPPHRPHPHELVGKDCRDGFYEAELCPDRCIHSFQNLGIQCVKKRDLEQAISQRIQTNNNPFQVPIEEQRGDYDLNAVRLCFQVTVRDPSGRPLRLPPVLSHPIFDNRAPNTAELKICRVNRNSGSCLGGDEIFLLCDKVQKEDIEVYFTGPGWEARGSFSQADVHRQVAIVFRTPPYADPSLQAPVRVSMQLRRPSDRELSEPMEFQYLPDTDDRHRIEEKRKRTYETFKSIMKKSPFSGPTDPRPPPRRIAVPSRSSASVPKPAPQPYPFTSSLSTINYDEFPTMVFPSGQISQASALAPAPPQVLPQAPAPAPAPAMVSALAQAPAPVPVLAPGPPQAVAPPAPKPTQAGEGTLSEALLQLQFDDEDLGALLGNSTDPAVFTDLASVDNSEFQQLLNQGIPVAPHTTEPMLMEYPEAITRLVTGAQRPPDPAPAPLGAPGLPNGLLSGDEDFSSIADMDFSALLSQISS
T1 sequence (P00533 whole entry): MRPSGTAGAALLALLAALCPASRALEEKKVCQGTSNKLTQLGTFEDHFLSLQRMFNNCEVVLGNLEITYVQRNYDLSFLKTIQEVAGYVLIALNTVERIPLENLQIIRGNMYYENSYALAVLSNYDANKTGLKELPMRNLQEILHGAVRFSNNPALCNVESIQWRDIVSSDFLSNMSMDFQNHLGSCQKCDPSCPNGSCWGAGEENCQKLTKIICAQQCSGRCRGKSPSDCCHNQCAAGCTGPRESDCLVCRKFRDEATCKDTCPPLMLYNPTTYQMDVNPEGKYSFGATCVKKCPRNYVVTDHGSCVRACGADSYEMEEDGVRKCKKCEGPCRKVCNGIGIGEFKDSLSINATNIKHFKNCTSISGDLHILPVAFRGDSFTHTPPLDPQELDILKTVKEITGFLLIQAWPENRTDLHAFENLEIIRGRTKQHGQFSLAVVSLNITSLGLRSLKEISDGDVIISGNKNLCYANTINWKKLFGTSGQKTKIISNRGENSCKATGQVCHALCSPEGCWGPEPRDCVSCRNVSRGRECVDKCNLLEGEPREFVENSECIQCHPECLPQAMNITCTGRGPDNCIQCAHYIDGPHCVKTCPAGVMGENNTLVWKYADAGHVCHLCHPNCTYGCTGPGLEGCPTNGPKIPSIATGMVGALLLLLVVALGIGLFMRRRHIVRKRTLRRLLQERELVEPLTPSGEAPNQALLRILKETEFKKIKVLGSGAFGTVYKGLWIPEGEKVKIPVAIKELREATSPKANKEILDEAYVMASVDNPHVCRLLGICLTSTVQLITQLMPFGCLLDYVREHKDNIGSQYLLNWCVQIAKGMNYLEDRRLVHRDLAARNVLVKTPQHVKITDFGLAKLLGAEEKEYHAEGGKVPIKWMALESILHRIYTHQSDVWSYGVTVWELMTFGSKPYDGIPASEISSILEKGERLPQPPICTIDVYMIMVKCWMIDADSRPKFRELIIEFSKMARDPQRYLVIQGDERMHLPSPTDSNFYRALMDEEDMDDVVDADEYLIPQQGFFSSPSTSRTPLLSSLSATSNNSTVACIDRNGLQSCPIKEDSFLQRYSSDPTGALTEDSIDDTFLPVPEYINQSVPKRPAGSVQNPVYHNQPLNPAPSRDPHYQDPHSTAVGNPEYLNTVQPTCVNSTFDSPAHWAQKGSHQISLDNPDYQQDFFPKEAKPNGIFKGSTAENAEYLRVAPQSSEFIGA
Chain of Receptor tyrosine-protein kinase erbB-4 (Homo sapiens) (Q15303 whole entry): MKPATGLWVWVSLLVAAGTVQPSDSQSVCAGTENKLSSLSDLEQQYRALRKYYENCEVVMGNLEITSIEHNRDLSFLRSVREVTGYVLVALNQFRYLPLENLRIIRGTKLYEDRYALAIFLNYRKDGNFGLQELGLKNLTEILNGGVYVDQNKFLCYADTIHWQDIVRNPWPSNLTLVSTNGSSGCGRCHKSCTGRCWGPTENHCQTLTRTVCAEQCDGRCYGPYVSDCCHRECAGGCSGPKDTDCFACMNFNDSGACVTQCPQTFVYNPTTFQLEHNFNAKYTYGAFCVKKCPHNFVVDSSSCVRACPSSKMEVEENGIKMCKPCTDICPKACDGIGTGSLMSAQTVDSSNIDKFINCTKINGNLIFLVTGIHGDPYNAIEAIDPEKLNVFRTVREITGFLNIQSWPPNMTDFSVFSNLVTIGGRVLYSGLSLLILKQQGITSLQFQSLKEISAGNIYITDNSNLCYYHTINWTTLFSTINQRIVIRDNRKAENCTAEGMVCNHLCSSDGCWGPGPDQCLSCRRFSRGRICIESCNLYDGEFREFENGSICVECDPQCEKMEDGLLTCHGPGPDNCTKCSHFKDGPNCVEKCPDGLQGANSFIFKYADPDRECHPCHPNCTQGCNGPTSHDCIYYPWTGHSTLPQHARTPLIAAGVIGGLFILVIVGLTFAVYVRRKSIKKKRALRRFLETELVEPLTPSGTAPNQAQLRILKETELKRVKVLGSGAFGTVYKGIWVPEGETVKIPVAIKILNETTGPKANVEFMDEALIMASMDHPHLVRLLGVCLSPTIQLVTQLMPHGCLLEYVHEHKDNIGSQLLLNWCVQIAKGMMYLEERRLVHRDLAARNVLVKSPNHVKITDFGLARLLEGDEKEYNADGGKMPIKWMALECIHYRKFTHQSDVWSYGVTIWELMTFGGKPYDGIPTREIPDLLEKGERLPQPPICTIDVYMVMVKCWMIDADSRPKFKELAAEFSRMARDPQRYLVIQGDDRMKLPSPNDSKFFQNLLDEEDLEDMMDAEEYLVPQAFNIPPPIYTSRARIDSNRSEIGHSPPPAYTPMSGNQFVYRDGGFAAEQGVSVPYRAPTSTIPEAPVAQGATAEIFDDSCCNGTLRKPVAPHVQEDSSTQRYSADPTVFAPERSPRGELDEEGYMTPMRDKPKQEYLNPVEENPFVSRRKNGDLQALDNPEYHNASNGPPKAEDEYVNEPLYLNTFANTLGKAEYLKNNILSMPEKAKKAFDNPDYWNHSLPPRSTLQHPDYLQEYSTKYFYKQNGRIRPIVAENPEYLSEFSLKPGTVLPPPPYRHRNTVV
Chain of Proteasome Macropain subunit (Homo sapiens) (P49721 whole entry): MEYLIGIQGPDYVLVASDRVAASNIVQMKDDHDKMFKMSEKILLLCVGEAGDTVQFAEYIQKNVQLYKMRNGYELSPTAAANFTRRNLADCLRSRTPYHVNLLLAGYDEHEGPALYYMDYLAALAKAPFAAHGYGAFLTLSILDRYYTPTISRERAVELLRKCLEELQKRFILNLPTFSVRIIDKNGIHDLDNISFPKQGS
Chain of Serine/threonine-protein kinase pim-1 (P11309 whole entry, looked up): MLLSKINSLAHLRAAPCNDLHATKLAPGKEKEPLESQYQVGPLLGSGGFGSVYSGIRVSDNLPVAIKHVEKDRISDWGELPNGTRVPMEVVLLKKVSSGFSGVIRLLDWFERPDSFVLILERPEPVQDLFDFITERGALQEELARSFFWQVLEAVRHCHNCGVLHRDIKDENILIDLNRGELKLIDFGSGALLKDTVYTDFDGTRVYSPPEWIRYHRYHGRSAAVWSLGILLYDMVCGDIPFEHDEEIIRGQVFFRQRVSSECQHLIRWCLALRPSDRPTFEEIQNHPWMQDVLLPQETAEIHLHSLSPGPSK

Fc1cc(F)cc(NC(=S)Nc2ccc3ncnc(Nc4cccc(Cl)c4)c3c2)c1
IC50 [1]: 60.1 nM
IC50 [2]: 300 nM
GI50 [3]: 1100 nM
inhibition [4]: inactive
inhibition [5]: 73.5%
half-life at 0.5 µM [6]: 2.32 h
clearance [7]: 19 mL/min/kg
Cmax [8]: 327 ng/mL
Tmax [9]: 8 h
concentration at 24 h [10]: 79 ng/mL
half-life [11]: 7.8 h
AUC(0-t) at 24 h [12]: 5440 ng·h/mL
AUC(0-inf) [13]: 6330 ng·h/mL
CL/F [14]: 26.3 mL/min/kg
TGI [15]: Active
Activity [16]: Non-Toxic
Activity [17]: Non-Toxic
Activity [18]: Non-Toxic
Activity [19]: Non-Toxic
Activity [20]: Non-Toxic
solubility [21]: Soluble
TGI [22]: Active
inhibition [23]: inactive
inhibition [24]: 87.6%

Cc1nnc(NC(=S)Nc2ccc3ncnc(Nc4cccc(Cl)c4)c3c2)s1
IC50 [1]: 120 nM
IC50 [2]: 1200 nM
inhibition [5]: 76.1%
inhibition [24]: 70.8%

COc1cc2ncnc(Nc3ccc(F)c(Cl)c3)c2cc1OCCCN1CCOCC1 [GEFITINIB]
inhibition [25]: inactive
inhibition [26]: inactive
TGI [27]: Active
inhibition [28]: inactive
solubility [21]: Soluble
inhibition [29]: 46 to 76%

S=C(Nc1ccc2ncnc(Nc3cccc(Cl)c3)c2c1)Nc1ncc(Cl)s1
IC50 [1]: 120 nM
IC50 [2]: 700 nM
inhibition [5]: 88.2%
growth inhibition (GI) [30]: inactive
inhibition [24]: 60%

S=C(Nc1cncc(Cl)c1)Nc1ccc2ncnc(Nc3cccc(Cl)c3)c2c1
IC50 [1]: 55.5 nM
IC50 [2]: 3000 nM
inhibition [5]: 78%
inhibition [24]: 85%

FC(F)(F)c1nnc(NC(=S)Nc2ccc3ncnc(Nc4cccc(Cl)c4)c3c2)s1
IC50 [1]: 130 nM
IC50 [2]: 1000 nM
inhibition [5]: 80.5%
inhibition [24]: 70.7%

CC(C)C[C@H](NC(=O)[C@H](Cc1ccccc1)NC(=O)c1cnccn1)B(O)O
inhibition [31]: Dose-dependent effect
inhibition [32]: Active
inhibition [33]: Active
inhibition [34]: Active

Fc1ccc(NC(=S)Nc2ccc3ncnc(Nc4cccc(Cl)c4)c3c2)cc1F
inhibition [5]: 37.6%
inhibition [24]: 44.4%

O=C1NC(=O)/C(=C/c2cccc(C(F)(F)F)c2)S1
inhibition [35]: inactive

FC(F)(F)c1csc(NC(=S)Nc2ccc3ncnc(Nc4cccc(Cl)c4)c3c2)n1
IC50 [1]: 137 nM
IC50 [2]: 600 nM
GI50 [3]: 900 nM
inhibition [5]: 92%
half-life at 0.5 µM [6]: 0.367 h
clearance [7]: 51 mL/min/kg
Cmax [8]: 101 ng/mL
Tmax [9]: 1 h
concentration at 24 h [10]: 3.5 ng/mL
half-life [11]: 4.3 h
AUC(0-t) at 24 h [12]: 1040 ng·h/mL
AUC(0-inf) [13]: 1060 ng·h/mL
CL/F [14]: 157 mL/min/kg
Activity [16]: Non-Toxic
Activity [17]: Non-Toxic
Activity [18]: Non-Toxic
Activity [19]: Non-Toxic
Activity [20]: Non-Toxic
solubility [21]: Soluble
inhibition [24]: 56.4%
